In assay [1] the target is Acetylcholinesterase (Electrophorus electricus, UniProt O42275). As to the kind of experiment: Inhibition of electric eel AChE using acetylthiocholine iodide as substrate pretreated for 10 mins followed by substrate addition measured after 20 mins by Ellman's method.
Assay [2] has as its target Cholinesterase (Equus caballus, UniProt P81908). The assay can be described thus: Inhibition of horse serum BChE using butyrylthiocholine iodide as substrate pretreated for 10 mins followed by substrate addition measured after 20 mins by Ellman's method. Put shortly: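 Horse serum BChE was preincubated 10 min with test sample (20, 40, 60, 80, 100 μM). Butyrylthiocholine chloride (0.2 mM) was then added with DTNB (0.5 mM) in phosphate buffer pH 8 and incubated 20 min at 37 °C. Run in triplicate; IC50 by simple linear regression.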
On the technique in general: Ellman's reagent forms a yellow product with free thiols.

Among the data in ChEMBL document CHEMBL4118263, “Synthesis, structure-activity relationship and molecular docking studies of 3-O-flavonol glycosides as cholinesterase inhibitors” (Bioorg Med Chem, 2018) are IC50 values, retold here.

Each structure is given as a SMILES string.

Chain of Acetylcholinesterase (O42275 whole entry): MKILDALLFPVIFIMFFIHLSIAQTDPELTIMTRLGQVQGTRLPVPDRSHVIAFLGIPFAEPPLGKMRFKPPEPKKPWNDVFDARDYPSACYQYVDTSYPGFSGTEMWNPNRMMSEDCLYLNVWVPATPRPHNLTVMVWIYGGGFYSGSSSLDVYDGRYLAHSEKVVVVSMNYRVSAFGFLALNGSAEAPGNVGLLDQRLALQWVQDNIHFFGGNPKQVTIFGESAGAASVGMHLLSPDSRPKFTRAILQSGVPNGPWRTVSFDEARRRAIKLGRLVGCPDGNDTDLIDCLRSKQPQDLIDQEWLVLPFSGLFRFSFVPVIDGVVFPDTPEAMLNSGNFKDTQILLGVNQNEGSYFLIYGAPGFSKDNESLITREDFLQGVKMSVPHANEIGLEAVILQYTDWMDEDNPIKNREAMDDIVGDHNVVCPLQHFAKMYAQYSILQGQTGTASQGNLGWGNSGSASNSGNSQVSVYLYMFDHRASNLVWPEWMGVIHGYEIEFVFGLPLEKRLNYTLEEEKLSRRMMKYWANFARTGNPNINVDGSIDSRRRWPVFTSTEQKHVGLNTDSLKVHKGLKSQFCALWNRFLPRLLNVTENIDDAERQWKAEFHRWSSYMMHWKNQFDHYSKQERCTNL
Chain of Cholinesterase (P81908 whole entry): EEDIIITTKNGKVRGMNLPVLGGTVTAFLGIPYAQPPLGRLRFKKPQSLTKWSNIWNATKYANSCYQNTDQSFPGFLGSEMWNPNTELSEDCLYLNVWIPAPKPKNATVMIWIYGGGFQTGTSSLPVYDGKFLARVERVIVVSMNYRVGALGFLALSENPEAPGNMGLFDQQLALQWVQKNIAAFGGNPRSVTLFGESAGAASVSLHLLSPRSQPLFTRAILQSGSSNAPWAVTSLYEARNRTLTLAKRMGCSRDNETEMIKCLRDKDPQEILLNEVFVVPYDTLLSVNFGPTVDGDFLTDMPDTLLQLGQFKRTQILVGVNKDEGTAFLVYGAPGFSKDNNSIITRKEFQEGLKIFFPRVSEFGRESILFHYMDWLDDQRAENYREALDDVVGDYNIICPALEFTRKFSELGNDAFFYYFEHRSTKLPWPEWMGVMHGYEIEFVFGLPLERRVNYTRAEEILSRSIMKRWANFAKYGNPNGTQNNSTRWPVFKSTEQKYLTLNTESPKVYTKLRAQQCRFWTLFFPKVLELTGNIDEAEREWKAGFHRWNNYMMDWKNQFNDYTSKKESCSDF

For the molecule `CC(=O)OC[C@H]1O[C@@H](Oc2c(-c3cccc4ccccc34)oc3ccccc3c2=O)[C@H](OC(C)=O)[C@@H](OC(C)=O)[C@@H]1OC(C)=O`, the IC50 turned out to be 36.4 µM in assay [1] and 18.7 µM in assay [2].

As for `CC(=O)OC[C@H]1O[C@@H](Oc2c(-c3ccc(F)cc3)oc3ccccc3c2=O)[C@H](OC(C)=O)[C@@H](OC(C)=O)[C@@H]1OC(C)=O`, the figures for the half-maximal inhibitory concentration (IC50) in assay [1] and in assay [2] were 29.2 µM and 49.8 µM, respectively.

Take `COc1ccc(-c2oc3ccccc3c(=O)c2O[C@@H]2O[C@H](COC(C)=O)[C@@H](OC(C)=O)[C@H](OC(C)=O)[C@H]2OC(C)=O)cc1`: the figures for the IC50 in assay [1] and in assay [2] were 20.7 µM and 26 µM, respectively.

Regarding `CC(=O)Nc1ccc(-c2oc3ccccc3c(=O)c2O[C@@H]2O[C@H](COC(C)=O)[C@@H](OC(C)=O)[C@H](OC(C)=O)[C@H]2OC(C)=O)cc1`, the IC50 amounted to 38.7 µM in assay [1] and 39.7 µM in assay [2].

For the molecule `CC(=O)OC[C@H]1O[C@@H](Oc2c(-c3ccc(CC(C)C)cc3)oc3ccccc3c2=O)[C@H](OC(C)=O)[C@@H](OC(C)=O)[C@@H]1OC(C)=O`, the values for the IC50 in assay [1] and in assay [2] were 2.05 µM and 5.42 µM, respectively.

On to `CC(=O)OC[C@H]1O[C@@H](Oc2c(-c3ccc(Br)cc3)oc3ccccc3c2=O)[C@H](OC(C)=O)[C@@H](OC(C)=O)[C@@H]1OC(C)=O`, for which the values for the IC50 in assay [1] and in assay [2] were 10.2 µM and 3.12 µM, respectively.

`CC(=O)OC[C@H]1O[C@@H](Oc2c(-c3ccc(Br)cc3)oc3cc(C)ccc3c2=O)[C@H](OC(C)=O)[C@@H](OC(C)=O)[C@@H]1OC(C)=O`: the IC50 in assay [1] was found to be 22.4 µM; in assay [2], 30.6 µM.

For `CC(=O)OC[C@H]1O[C@@H](Oc2c(-c3ccccc3C(=O)O)oc3ccccc3c2=O)[C@H](OC(C)=O)[C@@H](OC(C)=O)[C@@H]1OC(C)=O`, the concentration for half-maximal inhibition (IC50) in assay [1] was determined as 34 µM; in assay [2], 48.4 µM.

`CC(=O)OC[C@H]1O[C@@H](Oc2c(-c3cccs3)oc3ccccc3c2=O)[C@H](OC(C)=O)[C@@H](OC(C)=O)[C@@H]1OC(C)=O`: the concentration for half-maximal inhibition (IC50) is 18.5 µM in assay [1] and 25.5 µM in assay [2].

On to `CC(=O)OC[C@H]1O[C@@H](Oc2c(-c3ccccc3)oc3ccccc3c2=O)[C@H](OC(C)=O)[C@@H](OC(C)=O)[C@@H]1OC(C)=O`, for which the half-inhibitory concentration (IC50) was 103 µM in assay [1] and 45.9 µM in assay [2].

Broadly, the IC50 is the concentration at which inhibition is half-maximal.
